# According to ChEMBL document CHEMBL3414449, “DUPA conjugation of a cytotoxic indenoisoquinoline topoisomerase I inhibitor for selective prostate cancer cell targeting” (J Med Chem, 2015):
# pIC50: −log10 of the molar value. Calls of active or inactive are those of the source. The calls are words filed in the database; no cut-off is given here.
# Legend:
# [1] = biological target: Glutamate carboxypeptidase 2 (Homo sapiens, UniProt Q04609); assay: Inhibition of PSMA (unknown origin)
# Mus musculus [2] = assay: Toxicity in human 22Rv1 cells xenografted nu/nu mouse assessed as induction of mouse death at 2 umol/kg, ip administered as single dose on alternative days, 3 days/week for 3 weeks; type: organism-based, CWR22R; conditions: in vivo
# Procedure, shortened: (§1)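 Male nu/nu mice, 5–6 weeks old, given 2 × 10^6 22RV1 cells in 20% HC Matrigel in the right shoulder. Dosing began at tumor ~100 mm3, 5 mice/group, ip in sterile saline (100 μL). Tumors measured by caliper every 2–3 days, volume = 0.5 × L × W2. Body weight recorded at each dosing. Live mice counted per dose. Untreated controls got saline.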
# Mus musculus [3] = assay: Toxicity in human 22Rv1 cells xenografted nu/nu mouse at 2 umol/kg, ip administered as single dose on alternative days, 3 days/week for 3 weeks; type: organism-based, CWR22R; conditions: in vivo; procedure, shortened: as §1
# CWR22R [4] = assay: Antitumor activity against human 22Rv1 cells xenografted in nu/nu mouse assessed as regression of tumor growth at 2 umol/kg, ip administered as single dose on alternative days, 3 days/week for 3 weeks; type: functional, organism-based; procedure, shortened: as §1
# CWR22R [5] = assay: Cytotoxicity against human 22Rv1 cells after 2 hrs by [3H]thymidine incorporation assay; type: functional, cell-based
# Procedure, shortened: (§2)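 22RV1 cells seeded at 50 000/well and grown to monolayer over 24–48 h. Drug pulse in fresh medium at 37 °C for 2 h or 24 h, then washed and chased 66 h. Labelled with 3H-thymidine (1 mCi/mL) for 4 h, TCA-precipitated, NaOH-solubilized and scintillation counted. IC50 from % incorporation vs log concentration.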
# Mus musculus [6] = assay: Toxicity in human 22Rv1 cells xenografted nu/nu mouse assessed as effect on body weight at 2 umol/kg, ip administered as single dose on alternative days, 3 days/week for 3 weeks; type: organism-based, CWR22R; conditions: in vivo; procedure, shortened: as §1
# CWR22R [7] = assay: Cytotoxicity against human 22Rv1 cells after 24 hrs by [3H]thymidine incorporation assay; type: functional, cell-based; procedure, shortened: as §2
# CWR22R [8] = assay: Antitumor activity against human 22Rv1 cells xenografted in nu/nu mouse assessed as reduction in tumor mass at 2 umol/kg, ip administered as single dose on alternative days, 3 days/week for 3 weeks by hematoxylin and eosin staining; type: functional, organism-based
# CWR22R [9] = assay: Antitumor activity against human 22Rv1 cells xenografted in nu/nu mouse assessed as regression of tumor growth at 2 umol/kg, ip administered as single dose on alternative days, 3 days/week for 3 weeks co-administered with 100 fold excess dose of DUPA-Aoc-Phe-Phe-Dap-Asp-Cys reagent; type: functional, organism-based; procedure, shortened: as §1
# Chain of Glutamate carboxypeptidase 2 (Q04609 whole entry): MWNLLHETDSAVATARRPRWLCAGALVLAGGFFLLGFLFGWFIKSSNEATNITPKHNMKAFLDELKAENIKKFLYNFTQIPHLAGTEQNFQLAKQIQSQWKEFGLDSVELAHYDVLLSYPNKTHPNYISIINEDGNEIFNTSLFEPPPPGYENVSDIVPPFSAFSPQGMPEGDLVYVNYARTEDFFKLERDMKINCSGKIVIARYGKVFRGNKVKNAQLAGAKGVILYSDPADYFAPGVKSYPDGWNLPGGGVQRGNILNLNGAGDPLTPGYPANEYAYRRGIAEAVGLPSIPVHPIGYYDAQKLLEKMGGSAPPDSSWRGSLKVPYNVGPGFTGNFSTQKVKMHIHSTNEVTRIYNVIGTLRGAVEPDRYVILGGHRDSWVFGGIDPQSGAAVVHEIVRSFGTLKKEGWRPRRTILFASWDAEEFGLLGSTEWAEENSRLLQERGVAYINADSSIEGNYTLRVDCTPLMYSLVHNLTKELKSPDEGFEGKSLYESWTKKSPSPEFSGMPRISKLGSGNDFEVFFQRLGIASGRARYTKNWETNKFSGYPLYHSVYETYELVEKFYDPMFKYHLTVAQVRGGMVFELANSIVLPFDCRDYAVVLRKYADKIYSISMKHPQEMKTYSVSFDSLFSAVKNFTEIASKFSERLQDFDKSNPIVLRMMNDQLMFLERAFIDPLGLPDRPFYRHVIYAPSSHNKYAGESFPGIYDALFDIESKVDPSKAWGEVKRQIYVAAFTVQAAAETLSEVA
pIC50 [1],SMILES,Activity (Mus musculus [2]),Activity (Mus musculus [3]),Activity (CWR22R [4]),"pIC50 (CWR22R [5]; Homo sapiens, 22Rv1, read-out: IC50)",Activity (Mus musculus [6]),pIC50 (CWR22R [7]),Activity (CWR22R [8]),Activity (CWR22R [9]),IC50 (CWR22R [5]; cwr22r)
7.33,O=C(O)CC[C@H](NC(=O)N[C@@H](CCC(=O)O)C(=O)O)C(=O)O,,,,,,,,,
,COc1cc2c(cc1O)C(=O)c1c-2n(CCCN2CCOCC2)c(=O)c2cc(OC)c(OC)cc12,Toxic,Toxic,Active,8.70,Non-toxic,,,,
,COc1cc2c3c(n(CCCN4CCOCC4)c(=O)c2cc1OC)-c1cc(OC)c(OC(=O)OCCSSC[C@H](NC(=O)[C@H](CC(=O)O)NC(=O)[C@@H](N)CNC(=O)[C@H](Cc2ccccc2)NC(=O)[C@H](Cc2ccccc2)NC(=O)CCCCCCCNC(=O)CC[C@H](NC(=O)N[C@@H](CCC(=O)O)C(=O)O)C(=O)O)C(=O)O)cc1C3=O,Non-toxic,Non-toxic,Active,,Non-toxic,7.94,Active,inactive,Not Active
